In PMC11757988 (Scientific Reports, 2025):

Columns and labels:
[1] = Blood compatibility study; format: cell-based; settings: rat, heparinized whole blood
In short: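 Rat heparinized blood (0.2 mL) added to 3 mL normal saline containing test material at 1000 µg/mL, saline-only negative and distilled-water positive controls; 1 h at 37 °C with shaking; centrifuged 6000 rpm, 20 min; filtered supernatant read at 545 nm for released hemoglobin; activity = (sample − negative control absorbance)/positive control absorbance.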

[2] = In vivo pharmacokinetic study, intravenous; design: species or system female Wistar rats; settings: rat
In short: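 Eight-week-old female Wistar rats (250 ± 10 g), single i.v. dose of test compound solution at 10 mg/kg (nanoparticles at equivalent dose), saline control group. Tail-vein blood (300 µL) at 1–38 h into heparinized tubes; plasma by chilled centrifugation; acetonitrile protein precipitation, nitrogen drying, methanol reconstitution; HPLC-UV with plasma calibration 0.5–20 µg/mL; mean ± SD, n = 6.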

[3] = Thermogravimetric analysis; format: physicochemical; settings: TGA
In short: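 Samples of about 5 mg in platinum pans heated from 5 °C to 900 °C at 10 °C per min under nitrogen flowing at 60 mL per min; percentage weight loss recorded against temperature.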

[4] = female, Wistar, plasma, iv, 10 mg/kg
[5] = i.v., DZ 10 mg/kg equivalent, n = 6, listed as DZ-Solution

Question: For `O=c1c(-c2ccc(O)cc2)coc2cc(O)ccc12` [DZ, daidzein], which hemolysis at 1 h, 1000 µg/mL [1] is on record?
Answer: The hemolysis at 1 h, 1000 µg/mL was 0.98 ± 0.14%.

Question: And the MRT inf [2, 4]?
Answer: The MRT inf was 2.97 ± 0.95 h.

Question: And the Tmax [2, 4]?
Answer: The Tmax was 1 ± 0.78 h.

Question: What about the AUC(0-inf) ([2]; female, Wistar, plasma, iv, 10 mg/kg, AUC0−∞, DZ 10 mg/kg equivalent, n = 6) of the same compound?
Answer: The AUC(0-inf) was 2300 µg·h/mL.

Question: What about the Cmax ([2]; female, Wistar, plasma, iv, 10 mg/kg, C max, DZ 10 mg/kg equivalent, n = 6) of the same compound?
Answer: Its Cmax is 382 µg/mL.

Question: And the half-life ([2]; female, Wistar, plasma, iv, 10 mg/kg, t1/2, rat, DZ 10 mg/kg equivalent, n = 6)?
Answer: Its half-life is 3.45 h.

Question: What about the “AUC0−∞” value [2, 5] of the same compound?
Answer: Its value is 2299.73 ± 0.67 µg·h/mL.

Question: What about the C max [2, 5] of the same compound?
Answer: The C max was 381.59 ± 1.12 µg/mL.

Question: And the t1/2 [2, 5]?
Answer: Its t1/2 is 3.44 ± 0.44 h.

Question: And the “Temperature at which decomposition started” value [3]?
Answer: The value was 340–350 °C.
